Legend:
[1] = system: Norwalk virus; assay: Antiviral activity against Norwalk virus infected in human HG23 cells assessed as inhibition of viral replication after 24 hrs by qRT-PCR; format: functional; details: HG23, 24 h, read-out: ED50 (the source's name)
Summary of the method: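 HG23 cells (Norwalk virus replicon-bearing), one day old at 80–90% confluence, exposed to graded compound levels from 0 (mock-DMSO) to 10 µM. NV genome quantified by qRT-PCR; ED50 for genome levels taken at 24 h post-treatment. Values averaged over at least two independent experiments, mean ± standard deviation.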

[2] = Cytotoxicity against human HG23 cells after 48 hrs; format: cell-based; details: read-out: TD50
Summary of the method: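 Replicon-harboring HG23 cells exposed to graded compound levels from 0 (mock-DMSO) to 320 µM for 48 h. Viability read with a commercial cell cytotoxicity assay kit, and the median toxic dose (TD50) was calculated from it.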

Row | EC50 [1] | SMILES | CC50 at 48 h [2]
1 | > 10 µM | CCCCc1ccc(CN2CCNS2(=O)=O)cc1 | 
2 | 4.1 µM | O=S1(=O)NCCN1Cc1cccc(Oc2ccccc2)c1 | 50 µM
3 | 5.2 µM | O=S1(=O)NCCN1Cc1cccc(OCc2ccccc2)c1 | 18 µM
4 | > 10 µM | O=S1(=O)NCCN1Cc1cccc(O)c1 | 
5 | 5.8 µM | O=S1(=O)NCCN1Cc1ccc(Oc2ccccc2)cc1 | 57 µM
6 | 5.2 µM | CCCOc1ccc(CN2CCNS2(=O)=O)cc1 | 96 µM
7 | 9.8 µM | O=S1(=O)NCCN1Cc1ccc(OCc2ccccc2)cc1 | 159 µM
8 | > 10 µM | CCOc1ccc(CN2CCNS2(=O)=O)cc1 | 
9 | > 10 µM | CC(C)Oc1ccc(CN2CCNS2(=O)=O)cc1 | 
10 | 9.5 µM | CCCCOc1ccc(CN2CCNS2(=O)=O)cc1 | 
11 | > 10 µM | CCCc1ccc(CN2CCNS2(=O)=O)cc1 | 
12 | 9.7 µM | CC(C)Cc1ccc(CN2CCNS2(=O)=O)cc1 | 
13 | > 10 µM | CSc1ccc(CN2CCNS2(=O)=O)cc1 | 
14 | > 10 µM | O=S1(=O)NCCN1Cc1ccc(OC(F)(F)F)cc1 | 
15 | > 10 µM | O=S1(=O)NCCN1Cc1cccc(OC(F)(F)F)c1 | 
16 | > 10 µM | O=S1(=O)NCCN1Cc1cccc(Cl)c1 | 
17 | > 10 µM | COc1cccc(CN2CCNS2(=O)=O)c1 | 
18 | > 10 µM | COc1ccc(CN2CCNS2(=O)=O)cc1 | 
19 | > 10 µM | O=S1(=O)NCCN1Cc1ccc(Cl)cc1 | 
20 | > 10 µM | O=S1(=O)NCCN1Cc1cn(Cc2ccccc2)nn1 | 
21 | > 10 µM | COc1ccc(Cn2cc(CN3CCNS3(=O)=O)nn2)cc1 | 

The remaining lines, values behind:

Row | SMILES | EC50 [1] | CC50 at 48 h [2]
22 | O=S1(=O)N(CCN2CCOCC2)CCN1Cc1cccc(Oc2ccccc2)c1 |  | 49 µM
23 | O=S1(=O)NCCN1Cc1cccc(Oc2ccc(F)cc2)c1 | > 10 µM | 98 µM
24 | CC(C)(C)OC(=O)N1CCN(Cc2cn(Cc3ccccc3)nn2)S1(=O)=O | > 10 µM | 
25 | COc1ccc(Cn2cc(CN3CCN(C(=O)OC(C)(C)C)S3(=O)=O)nn2)cc1 | 9.8 µM | 
26 | O=S1(=O)NCCN1CC1CCCN(Cc2ccccc2)C1 (configuration not stated) | > 10 µM | 
27 | COC(=O)CN1CCN(Cc2cccc(Oc3ccccc3)c2)S1(=O)=O | > 10 µM | 
28 | COC(=O)CCN1CCN(Cc2cccc(Oc3ccccc3)c2)S1(=O)=O | > 10 µM | 
29 | COC(=O)CCCN1CCN(Cc2cccc(Oc3ccccc3)c2)S1(=O)=O | > 10 µM | 
30 | COC(=O)CCCCN1CCN(Cc2cccc(Oc3ccccc3)c2)S1(=O)=O | 9.7 µM | 46 µM
31 | COC(=O)CCCCCCN1CCN(Cc2cccc(Oc3ccccc3)c2)S1(=O)=O | > 10 µM | 
32 | COC(=O)c1ccc(CN2CCN(Cc3cccc(Oc4ccccc4)c3)S2(=O)=O)cc1 | > 10 µM | 
33 | O=C(O)CN1CCN(Cc2cccc(Oc3ccccc3)c2)S1(=O)=O | 7.8 µM | 48 µM
34 | O=C(O)CCN1CCN(Cc2cccc(Oc3ccccc3)c2)S1(=O)=O | > 10 µM | 
35 | O=C(O)CCCN1CCN(Cc2cccc(Oc3ccccc3)c2)S1(=O)=O | > 10 µM | 
36 | O=C(O)CCCCN1CCN(Cc2cccc(Oc3ccccc3)c2)S1(=O)=O | 6.1 µM | 100 µM
37 | O=C(O)CCCCCCN1CCN(Cc2cccc(Oc3ccccc3)c2)S1(=O)=O | > 10 µM | 
38 | O=C(O)c1ccc(CN2CCN(Cc3cccc(Oc4ccccc4)c3)S2(=O)=O)cc1 | > 10 µM | 
39 | CN1CCN(Cc2cccc(Oc3ccccc3)c2)S1(=O)=O | > 10 µM | 
40 | CCN1CCN(Cc2cccc(Oc3ccccc3)c2)S1(=O)=O | > 10 µM | 
41 | N#CCN1CCN(Cc2cccc(Oc3ccccc3)c2)S1(=O)=O | > 10 µM | 
42 | O=S1(=O)N(Cc2ccccc2)CCN1Cc1cccc(Oc2ccccc2)c1 | > 10 µM | 
43 | O=S1(=O)N(Cc2ccc(F)cc2)CCN1Cc1cccc(Oc2ccccc2)c1 | > 10 µM | 
44 | O=S1(=O)N(Cc2cccnc2)CCN1Cc1cccc(Oc2ccccc2)c1 | 8.1 µM | 53 µM
45 | NC(=O)CN1CCN(Cc2cccc(Oc3ccccc3)c2)S1(=O)=O | > 10 µM | 
46 | O=S1(=O)N(CCN2CCCCC2)CCN1Cc1cccc(Oc2ccccc2)c1 | 4.3 µM | 9.8 µM

— ChEMBL document CHEMBL1833900, “Potent inhibition of Norwalk virus by cyclic sulfamide derivatives” (Bioorg Med Chem, 2011)
